Key:
[1] = substrate: CN(Cc1ccccc1)C(=O)CC(=O)Oc1cccc(C(=O)O)c1; assay: (§1) Activity at Actinomadura R39 DD-peptidase by spectrophotometry; conditions: Actinomadura sp. R39
How it was run: (§2)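 Steady-state kinetics in 100 mM MOPS, pH 7.5, 25 °C. Substrate stocks were made in DMSO and diluted into buffer to a final DMSO below 5%. Initial rates of enzyme-catalysed turnover were followed spectrophotometrically. Steady-state parameters were derived from these initial rates. Buffer hydrolysis of the substrates was measured separately as pseudo-first-order rate constants.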

[2] = substrate: CO[C@@H](C(=O)NCc1ccccc1)C(=O)Oc1cccc(C(=O)O)c1; assay: as §1; conditions: Actinomadura sp. R39; how it was run: as §2
[3] = substrate: C[C@H](C(=O)NCc1ccccc1)C(=O)Oc1cccc(C(=O)O)c1; assay: as §1; conditions: Actinomadura sp. R39; how it was run: as §2
[4] = substrate: O=C(O)c1cccc(OC(=O)C2CCN(Cc3ccccc3)C2=O)c1; assay: as §1; conditions: Actinomadura sp. R39; how it was run: as §2
[5] = substrate: CN(Cc1ccccc1)C(=O)CC(=O)Oc1cccc(C(=O)O)c1; assay: (§3) Ratio of Kcat to Km for Actinomadura R39 DD-peptidase; conditions: Actinomadura sp. R39; how it was run: as §2
[6] = substrate: CO[C@@H](C(=O)NCc1ccccc1)C(=O)Oc1cccc(C(=O)O)c1; assay: as §3; conditions: Actinomadura sp. R39; how it was run: as §2
[7] = substrate: C[C@H](C(=O)NCc1ccccc1)C(=O)Oc1cccc(C(=O)O)c1; assay: as §3; conditions: Actinomadura sp. R39; how it was run: as §2
[8] = substrate: O=C(CC(=O)Oc1cccc(C(=O)O)c1)NCc1ccccc1; assay: as §3; conditions: Actinomadura sp. R39; how it was run: as §2
[9] = substrate: O=C(O)c1cccc(OC(=O)C2CCN(Cc3ccccc3)C2=O)c1; assay: as §3; conditions: Actinomadura sp. R39; how it was run: as §2
[10] = substrate: O=C(O)c1cccc(OC(=O)C2Cc3ccccc3N(Cc3ccccc3)C2=O)c1; assay: as §3; conditions: Actinomadura sp. R39; how it was run: as §2
[11] = substrate: CN(Cc1ccccc1)C(=O)CC(=O)Oc1cccc(C(=O)O)c1; assay: (§4) Activity at Enterobacter cloacae P99 beta-lactamase by spectrophotometry; how it was run: as §2
[12] = substrate: CO[C@@H](C(=O)NCc1ccccc1)C(=O)Oc1cccc(C(=O)O)c1; assay: as §4; how it was run: as §2
[13] = substrate: CO[C@H](C(=O)NCc1ccccc1)C(=O)Oc1cccc(C(=O)O)c1; assay: as §4; how it was run: as §2
[14] = substrate: C[C@@H](C(=O)NCc1ccccc1)C(=O)Oc1cccc(C(=O)O)c1; assay: as §4; how it was run: as §2
[15] = substrate: C[C@H](C(=O)NCc1ccccc1)C(=O)Oc1cccc(C(=O)O)c1; assay: as §4; how it was run: as §2
[16] = substrate: O=C(CC(=O)N(Cc1ccccc1)Cc1ccccc1)Oc1cccc(C(=O)O)c1; assay: as §4; how it was run: as §2
[17] = substrate: O=C(CC(=O)Oc1cccc(C(=O)O)c1)NCc1ccccc1; assay: as §4; how it was run: as §2
[18] = substrate: O=C(O)c1cccc(OC(=O)C(Cc2ccccc2)C(=O)NCc2ccccc2)c1; assay: as §4; how it was run: as §2
[19] = substrate: O=C(O)c1cccc(OC(=O)C2CCN(Cc3ccccc3)C2=O)c1; assay: as §4; how it was run: as §2
[20] = substrate: O=C(O)c1cccc(OC(=O)C2Cc3ccccc3N(Cc3ccccc3)C2=O)c1; assay: as §4; how it was run: as §2
[21] = substrate: CN(Cc1ccccc1)C(=O)CC(=O)Oc1cccc(C(=O)O)c1; assay: (§5) Ratio of Kcat to Km for Enterobacter cloacae P99 beta-lactamase; how it was run: as §2
[22] = substrate: CO[C@@H](C(=O)NCc1ccccc1)C(=O)Oc1cccc(C(=O)O)c1; assay: as §5; how it was run: as §2
[23] = substrate: CO[C@H](C(=O)NCc1ccccc1)C(=O)Oc1cccc(C(=O)O)c1; assay: as §5; how it was run: as §2
[24] = substrate: C[C@@H](C(=O)NCc1ccccc1)C(=O)Oc1cccc(C(=O)O)c1; assay: as §5; how it was run: as §2
[25] = substrate: C[C@H](C(=O)NCc1ccccc1)C(=O)Oc1cccc(C(=O)O)c1; assay: as §5; how it was run: as §2
[26] = substrate: O=C(CC(=O)N(Cc1ccccc1)Cc1ccccc1)Oc1cccc(C(=O)O)c1; assay: as §5; how it was run: as §2
[27] = substrate: O=C(CC(=O)Oc1cccc(C(=O)O)c1)NCc1ccccc1; assay: as §5; how it was run: as §2
[28] = substrate: O=C(O)c1cccc(OC(=O)C(Cc2ccccc2)C(=O)NCc2ccccc2)c1; assay: as §5; how it was run: as §2
[29] = substrate: O=C(O)c1cccc(OC(=O)C2CCN(Cc3ccccc3)C2=O)c1; assay: as §5; how it was run: as §2
[30] = substrate: O=C(O)c1cccc(OC(=O)C2Cc3ccccc3N(Cc3ccccc3)C2=O)c1; assay: as §5; how it was run: as §2
[31] = compound: O=C(CP(=O)(O)Oc1cccc(C(=O)O)c1)NCc1ccccc1; assay: Inhibition of Enterobacter cloacae P99 beta-lactamase assessed as inhibition of cephalothin turnover by spectrophotometry
How it was run: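 Initial rates of 200 μM cephalothin hydrolysis were measured spectrophotometrically in 100 mM MOPS, pH 7.5, at 25 °C. Compounds were added from DMSO stocks, with final DMSO below 5%.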

[32] = substrate: CO[C@@H](C(=O)NCc1ccccc1)C(=O)Oc1cccc(C(=O)O)c1; assay: (§6) Activity at Streptomyces R61 DD-peptidase by spectrophotometry; conditions: Streptomyces sp. R61; how it was run: as §2
[33] = substrate: C[C@@H](C(=O)NCc1ccccc1)C(=O)Oc1cccc(C(=O)O)c1; assay: as §6; conditions: Streptomyces sp. R61; how it was run: as §2
[34] = substrate: C[C@H](C(=O)NCc1ccccc1)C(=O)Oc1cccc(C(=O)O)c1; assay: as §6; conditions: Streptomyces sp. R61; how it was run: as §2
[35] = substrate: O=C(CC(=O)Oc1cccc(C(=O)O)c1)NCc1ccccc1; assay: as §6; conditions: Streptomyces sp. R61; how it was run: as §2
[36] = substrate: O=C(O)c1cccc(OC(=O)C2CCN(Cc3ccccc3)C2=O)c1; assay: as §6; conditions: Streptomyces sp. R61; how it was run: as §2
[37] = substrate: O=C(O)c1cccc(OC(=O)C2Cc3ccccc3N(Cc3ccccc3)C2=O)c1; assay: as §6; conditions: Streptomyces sp. R61; how it was run: as §2
[38] = substrate: CN(Cc1ccccc1)C(=O)CC(=O)Oc1cccc(C(=O)O)c1; assay: (§7) Ratio of Kcat to Km for Streptomyces R61 DD-peptidase; conditions: Streptomyces sp. R61; how it was run: as §2
[39] = substrate: CO[C@@H](C(=O)NCc1ccccc1)C(=O)Oc1cccc(C(=O)O)c1; assay: as §7; conditions: Streptomyces sp. R61; how it was run: as §2
[40] = substrate: C[C@@H](C(=O)NCc1ccccc1)C(=O)Oc1cccc(C(=O)O)c1; assay: as §7; conditions: Streptomyces sp. R61; how it was run: as §2
[41] = substrate: C[C@H](C(=O)NCc1ccccc1)C(=O)Oc1cccc(C(=O)O)c1; assay: as §7; conditions: Streptomyces sp. R61; how it was run: as §2
[42] = substrate: O=C(CC(=O)N(Cc1ccccc1)Cc1ccccc1)Oc1cccc(C(=O)O)c1; assay: as §7; conditions: Streptomyces sp. R61; how it was run: as §2
[43] = substrate: O=C(CC(=O)Oc1cccc(C(=O)O)c1)NCc1ccccc1; assay: as §7; conditions: Streptomyces sp. R61; how it was run: as §2
[44] = substrate: O=C(O)c1cccc(OC(=O)C(Cc2ccccc2)C(=O)NCc2ccccc2)c1; assay: as §7; conditions: Streptomyces sp. R61; how it was run: as §2
[45] = substrate: O=C(O)c1cccc(OC(=O)C2CCN(Cc3ccccc3)C2=O)c1; assay: as §7; conditions: Streptomyces sp. R61; how it was run: as §2
[46] = substrate: O=C(O)c1cccc(OC(=O)C2Cc3ccccc3N(Cc3ccccc3)C2=O)c1; assay: as §7; conditions: Streptomyces sp. R61; how it was run: as §2

B1: D-alanyl-D-alanine carboxypeptidase (Actinomadura sp. R39), P39045 (protein)
chain: MKQSSPEPLRPRRTGGRGGARRAAALVTIPLLPMTLLGASPALADASGARLTELREDIDAILEDPALEGAVSGVVVVDTATGEELYSRDGGEQLLPASNMKLFTAAAALEVLGADHSFGTEVAAESAPGRRGEVQDLYLVGRGDPTLSAEDLDAMAAEVAASGVRTVRGDLYADDTWFDSERLVDDWWPEDEPYAYSAQISALTVAHGERFDTGVTEVSVTPAAEGEPADVDLGAAEGYAELDNRAVTGAAGSANTLVIDRPVGTNTIAVTGSLPADAAPVTALRTVDEPAALAGHLFEEALESNGVTVKGDVGLGGVPADWQDAEVLADHTSAELSEILVPFMKFSNNGHAEMLVKSIGQETAGAGTWDAGLVGVEEALSGLGVDTAGLVLNDGSGLSRGNLVTADTVVDLLGQAGSAPWAQTWSASLPVAGESDPFVGGTLANRMRGTAAEGVVEAKTGTMSGVSALSGYVPGPEGELAFSIVNNGHSGPAPLAVQDAIAVRLAEYAGHQAPEGARMMRGPVQGSGELECSWVQAC
Km [1]: > 1000 µM | kcat [1]: > 3 ×10⁻³ /s | Km [2]: 53 µM | kcat [2]: 2.81 s⁻¹ | Km [3]: > 1000 µM | kcat [3]: > 0.73 s⁻¹ | Km [4]: > 1000 µM | kcat [4]: > 8 ×10⁻³ /s | kcat/Km [5]: 3 M⁻¹ s⁻¹ | kcat/Km [6]: 5 ×10⁴ /s/M | kcat/Km [7]: 7.28 ×10² /s/M | kcat/Km [8]: < 1.5 M⁻¹ s⁻¹ | kcat/Km [9]: 8 M⁻¹ s⁻¹ | kcat/Km [10]: < 20 M⁻¹ s⁻¹

B2: Beta-lactamase (Enterobacter cloacae), P05364 (protein)
chain: MMRKSLCCALLLGISCSALATPVSEKQLAEVVANTITPLMKAQSVPGMAVAVIYQGKPHYYTFGKADIAANKPVTPQTLFELGSISKTFTGVLGGDAIARGEISLDDAVTRYWPQLTGKQWQGIRMLDLATYTAGGLPLQVPDEVTDNASLLRFYQNWQPQWKPGTTRLYANASIGLFGALAVKPSGMPYEQAMTTRVLKPLKLDHTWINVPKAEEAHYAWGYRDGKAVRVSPGMLDAQAYGVKTNVQDMANWVMANMAPENVADASLKQGIALAQSRYWRIGSMYQGLGWEMLNWPVEANTVVEGSDSKVALAPLPVAEVNPPAPPVKASWVHKTGSTGGFGSYVAFIPEKQIGIVMLANTSYPNPARVEAAYHILEALQ
Km [11]: 700 µM | kcat [11]: 0.33 s⁻¹ | Km [12]: > 1000 µM | kcat [12]: > 7.4 s⁻¹ | Km [13]: > 1000 µM | kcat [13]: > 2.9 s⁻¹ | Km [14]: 2800 µM | kcat [14]: 6.6 s⁻¹ | Km [15]: 60 µM | kcat [15]: 1.17 s⁻¹ | Km [16]: 32 µM | kcat [16]: 0.25 s⁻¹ | Km [17]: 170 µM | kcat [17]: 41 s⁻¹ | Km [18]: 2.6 µM | kcat [18]: 0.05 s⁻¹ | Km [19]: 2500 µM | kcat [19]: 0.12 s⁻¹ | Km [20]: 1400 µM | kcat [20]: 0.41 s⁻¹ | kcat/Km [21]: 4.7 ×10² /s/M | kcat/Km [22]: 7.4 ×10³ /s/M | kcat/Km [23]: 2.9 ×10³ /s/M | kcat/Km [24]: 2.36 ×10³ /s/M | kcat/Km [25]: 2.13 ×10⁴ /s/M | kcat/Km [26]: 7.9 ×10³ /s/M | kcat/Km [27]: 2.45 ×10⁵ /s/M | kcat/Km [28]: 1.9 ×10⁴ /s/M | kcat/Km [29]: 50 M⁻¹ s⁻¹ | kcat/Km [30]: 290 M⁻¹ s⁻¹ | kcat/Km [31]: 45 M⁻¹ s⁻¹

B3: D-alanyl-D-alanine carboxypeptidase (Streptomyces sp. R61), P15555 (protein)
chain: MVSGTVGRGTALGAVLLALLAVPAQAGTAAAADLPAPDDTGLQAVLHTALSQGAPGAMVRVDDNGTIHQLSEGVADRATGRAITTTDRFRVGSVTKSFSAVVLLQLVDEGKLDLDASVNTYLPGLLPDDRITVRQVMSHRSGLYDYTNDMFAQTVPGFESVRNKVFSYQDLITLSLKHGVTNAPGAAYSYSNTNFVVAGMLIEKLTGHSVATEYQNRIFTPLNLTDTFYVHPDTVIPGTHANGYLTPDEAGGALVDSTEQTVSWAQSAGAVISSTQDLDTFFSALMSGQLMSAAQLAQMQQWTTVNSTQGYGLGLRRRDLSCGISVYGHTGTVQGYYTYAFASKDGKRSVTALANTSNNVNVLNTMARTLESAFCGKPTTAKLRSATSSATTVERHEDIAPGIARD
Km [32]: 280 µM | kcat [32]: 9.4 s⁻¹ | Km [33]: 90 µM | kcat [33]: 0.12 s⁻¹ | Km [34]: 320 µM | kcat [34]: 7.63 s⁻¹ | Km [35]: 104 µM | kcat [35]: 0.7 s⁻¹ | Km [36]: > 200 µM | kcat [36]: > 3.6 ×10⁻³ /s | Km [37]: > 200 µM | kcat [37]: > 4.2 ×10⁻³ /s | kcat/Km [38]: < 0.15 M⁻¹ s⁻¹ | kcat/Km [39]: 3.3 ×10⁴ /s/M | kcat/Km [40]: 1.31 ×10³ /s/M | kcat/Km [41]: 2.37 ×10⁴ /s/M | kcat/Km [42]: < 0.35 M⁻¹ s⁻¹ | kcat/Km [43]: 70 M⁻¹ s⁻¹ | kcat/Km [44]: < 0.2 M⁻¹ s⁻¹ | kcat/Km [45]: 17.8 M⁻¹ s⁻¹ | kcat/Km [46]: 21 M⁻¹ s⁻¹
